In one data set the test system is Klebsiella pneumoniae. The experiment in a line: Antimicrobial activity in Klebsiella pneumoniae DIH-2 clinical isolate expressing beta-lactamase VIM-19 by Etest. It counts as functional.
The subject of data set [1] is Escherichia coli. The experiment in a line: Antimicrobial activity in Escherichia coli J53 transconjugate with Escherichia coli DIH-1 expressing natural plasmid containing beta-lactamase VIM-19. Format: functional. In short, it runs like this:
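Transconjugants came from liquid mating-out at 37°C with azide-resistant E. coli J53 as recipient, selected on agar with amoxicillin (50 μg/ml) plus azide (100 μg/ml). MICs were then read by Etest on Mueller-Hinton agar at 37°C and interpreted per CLSI.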

The subject of data set [2] is Escherichia coli. The experiment in a line: microbe, parasite or virus in culture. Format: functional. To be noted: TOP10.
Data set [3] concerns Escherichia coli. The data set can be described thus: microbe, parasite or virus in culture. It counts as functional. To be noted: TOP10. The source holds these as a separate data set.
In data set [4] the test system is Escherichia coli. The experiment in a line: microbe, parasite or virus in culture. It counts as functional. To be noted: TOP10. This is another data set of the same source.
The subject of data set [5] is Escherichia coli. The experiment in a line: Antimicrobial activity in Escherichia coli TOP10 strain. Format: functional. In short, it runs like this:
(§1)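 MICs were determined by Etest on Mueller-Hinton agar plates incubated at 37°C. Susceptibility was interpreted according to CLSI guidelines.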

Data set [6] concerns Escherichia coli. The experiment in a line: Antimicrobial activity in Escherichia coli DIH-1 expressing beta-lactamase VIM-19 by Etest. It counts as functional. The gist of the method: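 MICs read by Etest on Mueller-Hinton agar incubated at 37°C. Susceptibility was categorized according to CLSI guidelines. Transconjugants were obtained in E. coli J53 by liquid mating at 37°C, with selection on agar containing amoxicillin (50 μg/ml) and azide (100 μg/ml).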

Data set [7] deals with Escherichia coli. The data set can be described thus: Antimicrobial activity in Escherichia coli J53 strain. Format: functional. In short, it runs like this: as §1
Data set [8] relates to Escherichia coli. The experiment in a line: microbe, parasite or virus in culture. It counts as functional. To be noted: TOP10. The source holds these as a separate data set.
Data set [9] concerns CC(C)(O/N=C(\C(=O)N[C@@H]1C(=O)N2C(C(=O)[O-])=C(C[n+]3ccccc3)CS[C@H]12)c1csc(N)n1)C(=O)O. The experiment in a line: (§2) Hydrolytic activity of beta-lactamase VIM-1 expressed in Escherichia coli TOP10 by spectrophotometry.
Data set [10] concerns CO[C@@]1(NC(=O)Cc2cccs2)C(=O)N2C(C(=O)O)=C(COC(N)=O)CS[C@@H]21. The description is as §2.
In data set [11] the test system is C[C@@H](O)[C@H]1C(=O)N2C(C(=O)O)=C(S[C@@H]3CN[C@H](C(=O)N(C)C)C3)[C@H](C)[C@H]12. Described as §2.
The test system of data set [12] is CC1(C)S[C@@H]2[C@H](NC(=O)Cc3ccccc3)C(=O)N2[C@H]1C(=O)O. The description is as §2.
Data set [13] has as its system CCN1CCN(C(=O)N[C@@H](C(=O)N[C@@H]2C(=O)N3[C@@H]2SC(C)(C)[C@@H]3C(=O)O)c2ccccc2)C(=O)C1=O. The data set is described as §2.
Data set [14] concerns CO/N=C(\C(=O)N[C@@H]1C(=O)N2C(C(=O)O)=C(COC(C)=O)CS[C@H]12)c1csc(N)n1. The description is as §2.
Data set [15] deals with CC(C)(O/N=C(\C(=O)N[C@@H]1C(=O)N2C(C(=O)[O-])=C(C[n+]3ccccc3)CS[C@H]12)c1csc(N)n1)C(=O)O. The experiment in a line: (§3) Ratio of Kcat to Km for beta-lactamase VIM-1 expressed in Escherichia coli TOP10 by spectrophotometry.
Data set [16] has as its system CO[C@@]1(NC(=O)Cc2cccs2)C(=O)N2C(C(=O)O)=C(COC(N)=O)CS[C@@H]21. The description is as §3.
The subject of data set [17] is C[C@@H](O)[C@H]1C(=O)N2C(C(=O)O)=C(S[C@@H]3CN[C@H](C(=O)N(C)C)C3)[C@H](C)[C@H]12. The description is as §3.
Data set [18] concerns CC1(C)S[C@@H]2[C@H](NC(=O)Cc3ccccc3)C(=O)N2[C@H]1C(=O)O. The data set is described as §3.
For data set [19], the system named is CCN1CCN(C(=O)N[C@@H](C(=O)N[C@@H]2C(=O)N3[C@@H]2SC(C)(C)[C@@H]3C(=O)O)c2ccccc2)C(=O)C1=O. Described as §3.
In data set [20] the test system is CO/N=C(\C(=O)N[C@@H]1C(=O)N2C(C(=O)O)=C(COC(C)=O)CS[C@H]12)c1csc(N)n1. Described as §3.

Converted amounts (≈) assume the structure as drawn.

`C[C@@H](O)[C@H]1C(=O)N2C(C(=O)O)=C(SCCNC=N)C[C@H]12` [IMIPENEM ANHYDROUS]: the values for the MIC against Klebsiella pneumoniae and against Escherichia coli [1] were 8 µg/mL (≈ 26.7 µM) and 4 µg/mL (≈ 13.4 µM), respectively.

On to `CO[C@@]1(NC(=O)Cc2cccs2)C(=O)N2C(C(=O)O)=C(COC(N)=O)CS[C@@H]21` [CEFOXITIN], for which the MIC in the data set on Escherichia coli [2] was 256 µg/mL (≈ 599 µM); against Escherichia coli [3], 256 µg/mL (≈ 599 µM); in the data set on Klebsiella pneumoniae it was more than 512 µg/mL; against Escherichia coli [4] it was 256 µg/mL (≈ 599 µM); in the data set on Escherichia coli [5] it was 4 µg/mL (≈ 9.36 µM); in the data set with Escherichia coli [1], 256 µg/mL (≈ 599 µM). Further, the MIC against Escherichia coli [6] was more than 512 µg/mL; against Escherichia coli [7], 4 µg/mL (≈ 9.36 µM); with Escherichia coli [8], 256 µg/mL (≈ 599 µM).

With `C[C@@H](O)[C@H]1C(=O)N2C(C(=O)O)=C(S[C@@H]3CN[C@H](C(=O)Nc4cccc(C(=O)O)c4)C3)[C@H](C)[C@H]12`, the MIC in the data set with Escherichia coli [2] is 2 µg/mL (≈ 4.21 µM); in the data set on Escherichia coli [3], 0.125 µg/mL (≈ 0.263 µM); against Klebsiella pneumoniae it was 16 µg/mL (≈ 33.6 µM); in the data set with Escherichia coli [4], 0.125 µg/mL (≈ 0.263 µM); in the data set with Escherichia coli [5], 0.006 µg/mL (≈ 0.0126 µM); against Escherichia coli [1] it was 1.5 µg/mL (≈ 3.15 µM). In addition, the MIC turned out to be 16 µg/mL (≈ 33.6 µM) in the data set on Escherichia coli [6], 0.006 µg/mL (≈ 0.0126 µM) with Escherichia coli [7] and 2 µg/mL (≈ 4.21 µM) with Escherichia coli [8].

For orientation: Km means the concentration of substrate that gives half-maximal velocity. Broadly, the kcat is the number of substrate molecules converted per active site and unit of time at saturation. By kcat/Km is commonly meant the second-order rate constant that governs catalysis at low substrate concentration. For “BlaVIM-1 (Escherichia coli) (from UniProt Q8GDC1)”, the Km in data set [9] worked out at 800 µM; in data set [10], 130 µM; in data set [11], 50 µM; in data set [12] it was 850 µM; in data set [13] it was 3500 µM; in [14] it was 250 µM. The kcat in [9] is 60 s⁻¹. The kcat/Km in data set [15] worked out at 100000 M⁻¹ s⁻¹; in data set [16], 200000 M⁻¹ s⁻¹; in [17] it was 300000 M⁻¹ s⁻¹; in [18], 50000 M⁻¹ s⁻¹; in data set [19], 500000 M⁻¹ s⁻¹; in data set [20] it was 700000 M⁻¹ s⁻¹.

Regarding `CO/N=C(\C(=O)N[C@@H]1C(=O)N2C(C(=O)[O-])=C(C[n+]3cccc4c3CCC4)CS[C@H]12)c1csc(N)n1` [CEFPIROME], the MIC in the data set with Escherichia coli [2] turned out to be 2 µg/mL (≈ 3.89 µM); in the data set on Escherichia coli [3], 32 µg/mL (≈ 62.2 µM); in the data set on Klebsiella pneumoniae it was 64 µg/mL (≈ 124 µM); in the data set with Escherichia coli [4] it was 32 µg/mL (≈ 62.2 µM); in the data set on Escherichia coli [5] it was 0.06 µg/mL (≈ 0.117 µM); against Escherichia coli [1] it was 2 µg/mL (≈ 3.89 µM). The results for the MIC in the data set with Escherichia coli [6], in the data set on Escherichia coli [7] and in the data set on Escherichia coli [8] were 32 µg/mL (≈ 62.2 µM), 0.12 µg/mL (≈ 0.233 µM) and 2 µg/mL (≈ 3.89 µM), respectively.

As to `C[C@@H](O)[C@H]1C(=O)N2C(C(=O)O)=C(S[C@@H]3CN[C@H](C(=O)N(C)C)C3)[C@H](C)[C@H]12` [MEROPENEM], the MIC in the data set on Escherichia coli [2] came out at 1 µg/mL (≈ 2.61 µM); in the data set with Escherichia coli [3] it was 0.25 µg/mL (≈ 0.652 µM); against Klebsiella pneumoniae, 4 µg/mL (≈ 10.4 µM); against Escherichia coli [4], 0.25 µg/mL (≈ 0.652 µM); in the data set on Escherichia coli [5] it was 0.016 µg/mL (≈ 0.0417 µM); against Escherichia coli [1], 0.5 µg/mL (≈ 1.3 µM). The MIC with Escherichia coli [7] was 0.016 µg/mL (≈ 0.0417 µM); with Escherichia coli [8], 1 µg/mL (≈ 2.61 µM).

For the molecule `C[C@H]1[C@H](NC(=O)/C(=N\OC(C)(C)C(=O)O)c2csc(N)n2)C(=O)N1S(=O)(=O)O` [AZTREONAM], the MIC in the data set on Escherichia coli [3] amounted to 0.12 µg/mL (≈ 0.276 µM); with Escherichia coli [6], 4 µg/mL (≈ 9.19 µM).

The values are drawn from ChEMBL document CHEMBL1212781, “VIM-19, a metallo-beta-lactamase with increased carbapenemase activity from Escherichia coli and Klebsiella pneumoniae” (2010).
